# Assays:
# Heme = experiment: Inhibition of heme polymerization at 1 mM after 48 hrs by spectrophotometry relative to chloroquine
# Outline: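 Hemin chloride in DMSO (5.2 mg/mL) mixed with compound in DMSO (0.1–1 mM), in triplicate; water or DMSO as negative control, 1 mM CQ as positive. β-hematin formation started with 0.2 M acetate buffer pH 4.4, then 48 h at 37 °C. Pellet washed with DMSO, dissolved in 0.2 M NaOH, diluted 1:6 in 0.1 M NaOH, read at 405 nm.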
# [1] = Inhibition of Plasmodium falciparum falcipain 3 using substrate benzoxycarbonyl-Leu-Arg-7-amino-4-methyl-coumarin preincubated for 30 mins before substrate addition by fluorescence assay
# Outline: (§1)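 Recombinant enzyme (1 nM) incubated with inhibitor at varied concentrations (from 10 mM DMSO stocks) in 100 mM sodium acetate pH 5.5, 10 mM DTT, 30 min at room temperature. Substrate then added at 25 μM final. Fluorescence monitored continuously for 30 min at room temperature; IC50 from curve fitting. FP3 tested only for compounds with FP2 IC50 < 50 μM.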
# Plasmodium falciparum = experiment: Antiplasmodial activity against chloroquine-resistant blood-stage Plasmodium falciparum W2 after 48 hrs by flow cytometric analysis; assay type: functional, organism-based; conditions: W2, 48 h
# Outline: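 Synchronized ring-stage W2 parasites cultured 48 h with multiple compound concentrations (from 1000× DMSO stocks) in RPMI 1640 with 10% human serum or 0.5% Albumax. Cells then fixed in 1% formaldehyde/PBS pH 7.4 for 48 h at room temperature and stained with YOYO-1 (1 nM) in 0.1% Triton X-100. Parasitemia read by flow cytometry. IC50 taken from percent-of-control parasitemia curves, R2 >0.95.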
# [2] = Inhibition of Plasmodium falciparum falcipain 2 using substrate benzoxycarbonyl-Leu-Arg-7-amino-4-methyl-coumarin preincubated for 30 mins before substrate addition by fluorescence assay; outline: as §1
Structure (SMILES),inhibition (Heme) [%],IC50 [1] [µM],IC50 (Plasmodium falciparum) [µM],IC50 [2] [µM]
CCN(CC)CCCC(C)Nc1ccnc2cc(Cl)ccc12 (centres undefined),> 75,–,–,–
Cc1ccc(/C=C/C(=O)Nc2ccnc3cc(Cl)ccc23)cc1,< 50,> 50,> 10,28.5
CC(C)C[C@H](NC(=O)[C@H]1O[C@@H]1C(=O)O)C(=O)NCCCCN=C(N)N [E-64],–,–,–,0.0246
O=C(/C=C/c1cccc([N+](=O)[O-])c1)Nc1ccnc2cc(Cl)ccc12,< 50,> 50,> 10,14.2
CC(C)C[C@@H](NC(=O)/C=C/c1ccc(F)cc1)C(=O)N[C@H](CCc1ccccc1)C(=O)Nc1ccnc2cc(Cl)ccc12,< 50,–,4.67,50
O=C(/C=C/c1ccc(Cl)cc1)Nc1ccnc2cc(Cl)ccc12,< 50,> 50,> 10,41.3
CC(C)C[C@@H](NC(=O)/C=C/c1ccc(C(C)C)cc1)C(=O)N[C@H](CCc1ccccc1)C(=O)Nc1ccnc2cc(Cl)ccc12,< 50,–,0.83,> 50
CC(C)C[C@@H](NC(=O)/C=C/c1ccccc1)C(=O)N[C@H](CCc1ccccc1)C(=O)Nc1ccnc2cc(Cl)ccc12,< 50,> 50,4.89,19.6
COc1ccc(/C=C/C(=O)Nc2ccnc3cc(Cl)ccc23)cc1,< 50,–,> 10,> 50
CC(C)C[C@@H](NC(=O)/C=C/c1ccc(N)cc1)C(=O)N[C@H](CCc1ccccc1)C(=O)Nc1ccnc2cc(Cl)ccc12,> 75,> 50,3.28,20.3
O=C(/C=C/c1cccc(F)c1)Nc1ccnc2cc(Cl)ccc12,< 50,–,> 10,> 50
CC(C)C[C@@H](NC(=O)/C=C/c1ccc(Br)cc1)C(=O)N[C@H](CCc1ccccc1)C(=O)Nc1ccnc2cc(Cl)ccc12,< 50,> 50,2.55,48.3
CC(C)C[C@@H](NC(=O)/C=C/c1ccccc1[N+](=O)[O-])C(=O)N[C@H](CCc1ccccc1)C(=O)Nc1ccnc2cc(Cl)ccc12,50,–,1.66,> 50
CC(C)C[C@@H](NC(=O)/C=C/c1cccc([N+](=O)[O-])c1)C(=O)N[C@H](CCc1ccccc1)C(=O)Nc1ccnc2cc(Cl)ccc12,< 50,> 50,2.1,28.1
O=C(/C=C/c1ccc([N+](=O)[O-])cc1)Nc1ccnc2cc(Cl)ccc12,< 50,–,> 10,> 50
COc1ccc(/C=C/C(=O)N[C@H](CC(C)C)C(=O)N[C@H](CCc2ccccc2)C(=O)Nc2ccnc3cc(Cl)ccc23)cc1,50,–,10.8,> 50
O=C(/C=C/c1ccccc1)Nc1ccnc2cc(Cl)ccc12,< 50,–,> 10,> 50
CC(C)C[C@@H](NC(=O)/C=C/c1ccc(Cl)cc1)C(=O)N[C@H](CCc1ccccc1)C(=O)Nc1ccnc2cc(Cl)ccc12,< 50,–,2.89,> 50
Cc1ccc(/C=C/C(=O)N[C@H](CC(C)C)C(=O)N[C@H](CCc2ccccc2)C(=O)Nc2ccnc3cc(Cl)ccc23)cc1,> 75,–,1.96,> 50
O=C(/C=C/c1ccc(Br)cc1)Nc1ccnc2cc(Cl)ccc12,< 50,> 50,> 10,33.1
O=C(/C=C/c1ccc(F)cc1)Nc1ccnc2cc(Cl)ccc12,< 50,–,> 10,> 50
O=C(/C=C/c1ccccc1[N+](=O)[O-])Nc1ccnc2cc(Cl)ccc12,< 50,> 50,> 10,23.6
CC(C)C[C@@H](NC(=O)/C=C/c1ccc([N+](=O)[O-])cc1)C(=O)N[C@H](CCc1ccccc1)C(=O)Nc1ccnc2cc(Cl)ccc12,> 75,–,1.23,> 50
CC(C)C[C@H](NC(=O)/C=C/c1ccccc1)C(=O)N[C@@H](CCc1ccccc1)C(=O)Nc1ccnc2cc(Cl)ccc12,–,–,8,50
CC(C)C[C@@H](NC(=O)/C=C/c1cccc(F)c1)C(=O)N[C@H](CCc1ccccc1)C(=O)Nc1ccnc2cc(Cl)ccc12,< 50,> 50,5.43,23.1
C[C@@H]1CC[C@H]2[C@@H](C)C(=O)O[C@@H]3O[C@@]4(C)CC[C@@H]1[C@]32OO4 [ARTEMISININ],–,–,0.00876,–
CC(C)c1ccc(/C=C/C(=O)Nc2ccnc3cc(Cl)ccc23)cc1,< 50,–,> 10,> 50
